According to ChEMBL document CHEMBL3808376, “Iminolactones as tools for inversion of the absolute configuration of α-amino acids and as inhibitors of cancer cell proliferation” (Eur J Med Chem, 2016):
pIC50: −log10 of the molar value.

Columns and labels:
EL4 = assay: Antiproliferative activity against mouse EL4 cells after 48 hrs by Sulforhodamine B assay; format: functional, cell-based; conditions: EL4, 48 h
In short: (§1)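 Cancer lines from the National Cancer Institute (murine leukemic EL4, human breast MCF7, human prostate PC3), in a standard high-flux screening format. Cells incubated with compound at several concentrations, 37 °C for 48 h. Trichloroacetic acid fixation, sulforhodamine B staining, absorbance read at 490 nm. IC50 reported as mean SD of three experiments.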

MCF7 = assay: Antiproliferative activity against human MCF7 cells after 48 hrs by Sulforhodamine B assay; format: functional, cell-based; conditions: MCF7, 48 h; in short: as §1
[1] = Antiproliferative activity against human PC3 cells after 48 hrs by Sulforhodamine B assay; format: functional, cell-based; conditions: PC-3, 48 h; in short: as §1
[2] = Antiproliferative activity against mouse McCoy cells after 48 hrs by Sulforhodamine B assay; format: cell-based
[3] = Antiproliferative activity against human MCF10A cells after 48 hrs by Sulforhodamine B assay; format: cell-based; conditions: MCF-10A
[4] = Antiproliferative activity against mouse NIH/3T3 cells after 48 hrs by Sulforhodamine B assay; format: cell-based; conditions: NIH3T3, 48 h

SMILES | pIC50 (MCF7) | pIC50 (EL4) | pIC50 [1] | pIC50 [2] | pIC50 [3] | pIC50 [4]
CC(C)(C)OC(=O)CC[C@@H]1N=C2C[C@@H]3C[C@@H](C3(C)C)[C@]2(C)OC1=O | 4.40 | 4.44 | 4.38 | < 3.00 | < 3.00 | < 3.00
CC1(C)N=C2C[C@H]3C[C@H](C3(C)C)[C@@]2(C)OC1=O | 3.79 | 3.83 | 3.78 | < 2.70 | < 2.70 | < 2.70
CC(C)(C)OC(=O)NCCCC[C@@H]1N=C2C[C@@H]3C[C@@H](C3(C)C)[C@]2(C)OC1=O | 4.77 | 4.82 | 4.74 | < 3.10 | < 3.10 | < 3.10
CC(C)(C)OC(=O)NCCC[C@@H]1N=C2C[C@@H]3C[C@@H](C3(C)C)[C@]2(C)OC1=O | 5.20 | 5.39 | 5.18 | < 2.92 | < 2.92 | < 2.92
CC1(C)[C@H]2CC[C@]1(C)[C@H]1OC(=O)[C@H](Cc3ccccc3)N=C21 | – | – | 3.80 | – | – | –
CC(C)(C)OC(=O)n1cnc(C[C@H]2N=C3C[C@H]4C[C@H](C4(C)C)[C@@]3(C)OC2=O)c1 | 3.85 | 3.86 | 3.83 | < 2.89 | < 2.89 | < 2.89
C[C@H]1N=C2C[C@H]3C[C@H](C3(C)C)[C@@]2(C)OC1=O | 4.42 | 4.57 | 4.38 | < 2.74 | < 2.74 | < 2.74
CC1(C)[C@@H]2CC3=N[C@@H](CCC(=O)O)C(=O)O[C@@]3(C)[C@H]1C2 | 4.42 | 4.44 | 4.38 | < 2.92 | < 2.92 | < 2.92
CC(C)(C)OC(=O)NCCC[C@H]1N=C2C[C@H]3C[C@H](C3(C)C)[C@@]2(C)OC1=O | 4.25 | 4.32 | 4.22 | < 2.82 | < 2.82 | < 2.82
O=C1O[C@H]2CCc3ccccc3C2=N[C@H]1Cc1ccccc1 | 4.39 | 4.41 | 4.35 | < 3.00 | < 3.00 | < 3.00
CC1(C)[C@H]2CC3=N[C@H](CCC(=O)O)C(=O)O[C@]3(C)[C@@H]1C2 | 4.47 | 4.52 | 4.42 | < 2.92 | < 2.92 | < 2.92
CC(C)(C)OC(=O)NCCCC[C@H]1N=C2C[C@H]3C[C@H](C3(C)C)[C@@]2(C)OC1=O | 4.82 | 4.84 | 4.80 | < 2.89 | < 2.89 | < 2.89
CC1(C)[C@@H]2CC3=NCC(=O)O[C@@]3(C)[C@H]1C2 | 4.66 | 4.72 | 4.37 | < 3.05 | < 3.05 | < 3.05
C[C@@H]1N=C2C[C@@H]3C[C@@H](C3(C)C)[C@]2(C)OC1=O | 3.81 | 3.84 | 3.83 | < 2.70 | < 2.70 | < 2.70
CC1(C)[C@H]2CC3=NCC(=O)O[C@]3(C)[C@@H]1C2 | < 3.52 | < 3.52 | < 3.52 | < 2.70 | < 2.70 | < 2.70
O=C1O[C@H]2CCc3ccccc3C2=N[C@H]1Cc1c[nH]c2ccccc12 | 4.41 | 4.44 | 4.41 | < 3.00 | < 3.00 | < 3.00
CC1(C)[C@H]2CC[C@]1(C)[C@H]1OC(=O)CN=C21 | 3.87 | 4.09 | 3.84 | < 3.05 | < 3.05 | < 3.05
C[C@@]12CCCC[C@H]1CC=C(O)C2=O | 3.92 | 3.94 | 3.92 | < 2.70 | < 2.70 | < 2.70
CC(C)(C)OC(=O)CC[C@H]1N=C2C[C@H]3C[C@H](C3(C)C)[C@@]2(C)OC1=O | 4.27 | 4.29 | 4.26 | < 2.92 | < 2.92 | < 2.92
O=C1O[C@@H]2CCc3ccccc3C2=N[C@H]1Cc1c[nH]c2ccccc12 | 4.60 | 4.66 | 4.59 | < 3.00 | < 3.00 | < 3.00

Now from value to compound, other results behind:

pIC50 (MCF7) | SMILES | pIC50 (EL4) | pIC50 [1] | pIC50 [2] | pIC50 [3] | pIC50 [4]
4.11 | C[C@@]12CCCC[C@H]1CC[C@@H]1OC(=O)[C@H](Cc3c[nH]c4ccccc34)N=C12 | 4.15 | 4.08 | < 2.82 | < 2.82 | < 2.82
4.96 | C[C@@]12CCCC[C@H]1CC[C@@H]1OC(=O)CN=C12 | 5.11 | 4.89 | < 2.70 | < 2.70 | < 2.70
4.24 | C[C@H]1N=C2[C@H](CC[C@@H]3CCCC[C@@]23C)OC1=O | 4.28 | 4.24 | < 2.70 | < 2.70 | < 2.70
< 3.52 | CC1(C)[C@@H]2CC3=N[C@@H](Cc4ccccc4)C(=O)O[C@@]3(C)[C@H]1C2 | < 3.52 | < 3.52 | < 3.00 | < 3.00 | < 3.00
5.08 | CC1(C)[C@H]2CC3=N[C@H](Cc4ccccc4)C(=O)O[C@]3(C)[C@@H]1C2 | 5.11 | 5.03 | < 2.82 | < 2.82 | < 2.82
4.28 | C[C@@]12CCCC[C@H]1CC[C@@H]1OC(=O)[C@H](Cc3ccccc3)N=C12 | 4.30 | 4.29 | < 2.77 | < 2.77 | < 2.77
4.92 | C[C@@]12CCCC[C@H]1CC[C@@H]1OC(=O)[C@@H](Cc3ccccc3)N=C12 | 4.92 | 4.92 | < 2.92 | < 2.92 | < 2.92
4.57 | O=C1O[C@@H]2CCc3ccccc3C2=N[C@H]1Cc1ccccc1 | 4.62 | 4.52 | < 3.00 | < 3.00 | < 3.00
